# Data published in ChEMBL document CHEMBL1152226 (Bioorg Med Chem, 2008).
# Legend:
# [1] = biological target: Inosine-5'-monophosphate dehydrogenase 2 (Homo sapiens, UniProt P12268); experiment: Inhibition of human IMPDH2
# [2] = biological target: Inosine-5'-monophosphate dehydrogenase 1 (Homo sapiens, UniProt P20839); experiment: Inhibition of human IMPDH1
# Method in brief: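 Run in duplicate with IMPDH type 1 (100 nM; line 2) or type 2 (30 nM; line 3) in 50 mM Tris pH 8.0, 100 mM KCl, 1 mM DTT, with IMP and NAD substrates. Inhibitors were added from DMSO to 1% final. At 25 °C, NADH formation was followed at 340 nm. Ki(app) came from fitting steady-state velocities versus inhibitor concentration to the Morrison equation.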
# K562 = experiment: Antiproliferative activity against human K562 cells after 72 hrs by MTS assay; type: functional, cell-based
# [3] = Selectivity ratio of IC50 for human K562 cells to Ki for human IMPDH2; type: ADME, cell-based
# Inosine-5'-monophosphate dehydrogenase 1, sequence (P20839 whole entry): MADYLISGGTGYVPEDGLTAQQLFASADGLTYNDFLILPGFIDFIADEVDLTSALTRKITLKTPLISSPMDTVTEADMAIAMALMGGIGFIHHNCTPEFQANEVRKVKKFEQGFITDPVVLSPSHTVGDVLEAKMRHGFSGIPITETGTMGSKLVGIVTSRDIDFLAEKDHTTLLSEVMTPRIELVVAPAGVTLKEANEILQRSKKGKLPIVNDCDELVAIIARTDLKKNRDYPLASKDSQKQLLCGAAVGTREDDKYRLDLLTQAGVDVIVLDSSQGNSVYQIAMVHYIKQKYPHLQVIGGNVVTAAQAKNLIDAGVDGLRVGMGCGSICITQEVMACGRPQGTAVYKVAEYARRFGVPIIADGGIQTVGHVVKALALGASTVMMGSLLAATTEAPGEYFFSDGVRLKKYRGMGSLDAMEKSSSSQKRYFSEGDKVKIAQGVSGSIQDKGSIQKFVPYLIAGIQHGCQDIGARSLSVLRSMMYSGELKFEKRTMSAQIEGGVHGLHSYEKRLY
SMILES,Ki [1],Ki [2],"IC50 (K562; Homo sapiens, K562, 72 h)",IC50 (K562; k562),Ratio [3]
COc1cc(C/C=C(\C)CCC(=O)O)ccc1-c1cnco1,14.3 µM,42.8 µM,> 100 µM,–,–
COc1ccc(C/C=C(\C)CCC(=O)O)cc1-c1cnco1,8.7 µM,20.8 µM,> 100 µM,–,–
COc1c(C/C=C(\C)CCC(=O)O)cc(-c2cnco2)c(OC)c1C,> 100 µM,> 100 µM,–,–,–
COc1cc(OC)c(-c2cnco2)cc1C/C=C(/C)CCC(=O)O,30.1 µM,97.3 µM,71 µM,–,–

# Compounds with a lower Ki [1], results first:
Ki [1],Ki [2],"IC50 (K562; Homo sapiens, K562, 72 h)",IC50 (K562; k562),SMILES,Ratio [3]
4.3 µM,16 µM,56 µM,–,COc1cc(OC)c(-c2cnco2)cc1C/C=C(\C)CCC(=O)O (stereo in doubt; 3),10
2.3 µM,10.3 µM,–,88 µM,COc1cc(OC)c(-c2cnco2)cc1C/C=C(\C)CCC(=O)O (stereo in doubt; 3-E),–
